Several values for one entry are separate records, joined by “and”; a condition that tells them apart may be missing. Identical values can stand only once.

Experiment [1] has as its system Mus musculus. Nature of the experiment: Tested for its effect on spermatogenic index 3 days after single oral dose (3 mg/kg) in mice. Format: functional. In short, it runs like this:
(§1)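 CD-1 outbred Swiss albino male mice, 5 per dose, single gavage on day 0 at 10 mL/kg. Vehicle was 0.15 M acetate buffer pH 5, ethanol/Tween-20/water (3:7:90), or 1% Tween-20 in water. CO2 euthanasia 72 h later. Testes weighed and histologically scored (spermatogenic index 0–6). Values are % reduction versus the assay's vehicle control. Positive control was 30 mg/kg of the parent compound. Significance by Dunnett's one-tailed t-test, p < 0.05.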

Experiment [2] concerns Mus musculus. Nature of the experiment: Tested for its effect on spermatogenic index 3 days after single oral dose (90 mg/kg) in mice. Format: functional. The method in brief: as §1
The test system of experiment [3] is Mus musculus. Put plainly: Tested for its effect on mouse testes weight 3 days after single oral dose (90 mg/kg). The experiment is classed as functional, Testis. The method in brief:
as §1

Experiment [4] deals with Mus musculus. Put plainly: Tested for its effect on spermatogenic index 3 days after single oral dose (10 mg/kg) in mice. The experiment is classed as functional. In short, it runs like this: as §1
The subject of experiment [5] is Mus musculus. Nature of the experiment: Tested for its effect on mouse testes weight 3 days after single oral dose (10 mg/kg). Format: functional, Testis. In short, it runs like this: as §1
For experiment [6], the system named is Mus musculus. Put plainly: Tested for its effect on mouse testes weight 3 days after single oral dose (3 mg/kg). The experiment is classed as functional, Testis. In short, it runs like this:
as §1

Experiment [7] relates to Mus musculus. Put plainly: Tested for its effect on mouse testes weight 3 days after single oral dose (30 mg/kg). Format: functional, Testis. The method in brief: as §1
Experiment [8] relates to Mus musculus. Nature of the experiment: Tested for its effect on spermatogenic index 3 days after single oral dose (30 mg/kg) in mice. Format: functional. The method in brief: as §1
Experiment [9] deals with Mus musculus. Nature of the experiment: Tested for its effect on spermatogenic index 3 days after single oral dose (10 mg/kg),. Format: functional. The method in brief: as §1
Experiment [10] relates to Mus musculus. Put plainly: tested for its effect on spermatogenic index 3 days after single oral dose (90 mg/kg). The experiment is classed as functional. In short, it runs like this:
(§2)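 Male CD-1 (ICR)BR outbred Swiss albino mice, 5/dose, single oral gavage dose (10 mL/kg) on day 0 in acetate buffer pH 5 or Tween-20-based vehicle; killed 72 h later. Testis cross-sections scored histologically on a 0–6 spermatogenic index (Sertoli only to >100 late spermatids/tubule). Reported as % reduction versus vehicle control; Dunnett's one-tailed t-test.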

For experiment [11], the system named is Mus musculus. Nature of the experiment: Tested for its effect on testes weight 3 days after single oral dose (10 mg/kg). Format: functional, Testis. In short, it runs like this: as §1
For experiment [12], the system named is Mus musculus. Put plainly: tested for its effect on testes weight 3 days after single oral dose (90 mg/kg). The experiment is classed as functional, Testis. In short, it runs like this:
(§3)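 Male CD-1 (ICR)BR outbred Swiss albino mice, 5/dose, given one oral gavage dose (10 mL/kg) on day 0 in 0.15 M acetate buffer pH 5, ethanol/Tween-20/water (3:7:90), or 1% Tween-20 in water; vehicle and positive-control groups in each assay. Killed by CO2 72 h later; testes weighed. Expressed as % reduction versus vehicle control; Dunnett's one-tailed t-test.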

In experiment [13] the test system is Mus musculus. Nature of the experiment: tested for its effect on testes weight 3 days after single oral dose (30 mg/kg). Format: functional, Testis. The method in brief: as §3
The test system of experiment [14] is Mus musculus. Nature of the experiment: tested for its effect on spermatogenic index 3 days after single oral dose (30 mg/kg). The experiment is classed as functional. The method in brief:
as §2

For experiment [15], the system named is Mus musculus. Nature of the experiment: Tested for its effect on testes weight of male CD-1 mice when dosed with 15 mg/kg (Dunnett's one-tailed t-test, p<0.05). The experiment is classed as functional, Testis. In short, it runs like this:
(§4)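 Male CD-1 mice gavaged daily for 35 days in 1% Tween-20 in water at 10 mL/kg. Half of each group was killed 7 days after the last dose; testes were weighed and sectioned for histology. Spermatogenic index was scored 0–6 from the cell types and late spermatids per tubule. Mean ± SEM; Dunnett's one-tailed t-test versus control.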

Experiment [16] concerns Mus musculus. Nature of the experiment: Tested for its effect on pregnancy index of male CD-1 mice when dosed with 15 mg/kg (Dunnett's one-tailed t-test, p<0.05). The experiment is classed as functional. The method in brief:
(§5)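 Male CD-1 mice (8–10/group) gavaged daily for 35 days, vehicle 1% Tween-20 in water, 10 mL/kg. From the day after the last dose, each male was housed with two females for up to 5 days, with vaginal copulatory plugs checked each morning. Pregnancy index is litters born per number of females.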

Experiment [17] relates to Mus musculus. Nature of the experiment: Tested for its effect on spermatogenic index of male CD-1 mice when dosed with 3.75 mg/kg Data are means +/-standard error of the mean (n=4). The experiment is classed as functional. The method in brief: as §4
The subject of experiment [18] is Mus musculus. Put plainly: Tested for its effect on testes weight 3 days after single sub cutaneous dose (30 mg/kg). The experiment is classed as functional, Testis. The method in brief:
(§6)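 Single subcutaneous injection, 10 mL/kg, to male CD-1 mice (5 per dose) in ethanol/Tween-20/water (3:7:90, v/v/v) on day 0. Mice were killed at 72 h; testes were weighed and histology scored for spermatogenic index (0–6). Results are % reduction from the vehicle control, with a 30 mg/kg positive control group. Dunnett's one-tailed t-test.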

The test system of experiment [19] is Mus musculus. Nature of the experiment: Tested for its effect on spermatogenic index of male CD-1 mice when dosed with 7.5 mg/kg (Dunnett's one-tailed t-test, p<0.05). The experiment is classed as functional. The method in brief:
as §4

Experiment [20] deals with Mus musculus. Put plainly: Tested for its effect on spermatogenic index 3 days after single oral dose (10 mg/kg). The experiment is classed as functional. The method in brief: (§7)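 Male CD-1 (ICR) mice, 7 weeks old on arrival, 5 per dose, single gavage of 10 mL/kg on day 0. Vehicle was 0.15 M acetate buffer pH 5, ethanol/Tween-20/water 3:7:90, or 1% Tween-20. Mice were killed with CO2 at 72 h and testes weighed and scored for spermatogenic index (0–6 scale). Results are % reduction versus the vehicle control. Dunnett's one-tailed t-test.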

The test system of experiment [21] is Mus musculus. Nature of the experiment: Tested for its effect on spermatogenic index 3 days after single oral dose (90 mg/kg),. Format: functional. The method in brief: as §1
The test system of experiment [22] is Mus musculus. Nature of the experiment: Tested for its effect on spermatogenic index 3 days after single sub cutaneous dose (10 mg/kg). Format: functional. In short, it runs like this: as §6
Experiment [23] concerns Mus musculus. Put plainly: Tested for its effect on spermatogenic index 3 days after single oral dose (90 mg/kg). The experiment is classed as functional. In short, it runs like this: as §1
For experiment [24], the system named is Mus musculus. Put plainly: Tested for its effect on pregnancy index of male CD-1 mice when dosed with 3.75 mg/kg Data are means +/-standard error of the mean (n=4). The experiment is classed as functional. In short, it runs like this: as §5
Experiment [25] deals with Mus musculus. Nature of the experiment: Tested for its effect on testes weight of male CD-1 mice when dosed with 3.75 mg/kg Data are means +/-standard error of the mean (n=4). The experiment is classed as functional, Testis. The method in brief:
as §4

Experiment [26] deals with Mus musculus. Put plainly: Tested for its effect on testes weight 3 days after single sub cutaneous dose (3 mg/kg). Format: functional, Testis. In short, it runs like this:
as §6

Experiment [27] relates to Mus musculus. Nature of the experiment: Tested for its effect on testes weight 3 days after single oral dose (30 mg/kg). The experiment is classed as functional, Testis. In short, it runs like this: as §1
The subject of experiment [28] is Mus musculus. Put plainly: Tested for its effect on spermatogenic index 3 days after single oral dose (3 mg/kg). The experiment is classed as functional. The method in brief:
as §7

Experiment [29] concerns Mus musculus. Nature of the experiment: Tested for its effect on testes weight 3 days after single sub cutaneous (10 mg/kg). Format: functional, Testis. The method in brief: as §6
Experiment [30] has as its system Mus musculus. Nature of the experiment: Tested for its effect on testes weight of male CD-1 mice when dosed with 7.5 mg/kg (Dunnett's one-tailed t-test, p<0.05). Format: functional, Testis. The method in brief: as §4
Experiment [31] deals with Mus musculus. Nature of the experiment: Tested for its effect on pregnancy index of male CD-1 mice when dosed with 7.5 mg/kg (Dunnett's one-tailed t-test, p<0.05). Format: functional. The method in brief:
as §5

Experiment [32] relates to Mus musculus. Put plainly: Tested for its effect on spermatogenic index 3 days after single oral dose (30 mg/kg). Format: functional. In short, it runs like this: as §1
For experiment [33], the system named is Mus musculus. Nature of the experiment: Tested for its effect on spermatogenic index of male CD-1 mice when dosed with 15 mg/kg (Dunnett's one-tailed t-test, p<0.05). The experiment is classed as functional. The method in brief:
as §4

As for `CCN1CC[C@H]2[C@H](c3ccc(OC)cc3)c3cc(C)ccc3[C@H]2C1.Cl`, the Reduction is 2% in experiment [1]; -5% in [2]; 5% in experiment [3]; -6% in experiment [4]; -17% in [5]; -7% in experiment [6].
Take `Cc1ccc([C@H]2c3cc(C)ccc3[C@H]3CN(C)CC[C@@H]23)cc1.Cl`: the Reduction came to 12% in [7] and 7% in experiment [8].
`CCN1CC[C@H]2[C@H](c3ccc(C)cc3C)c3cc(C)ccc3[C@H]2C1.Cl`: the Reduction was found to be 0% in experiment [9]; 30% in [10]; 1% in experiment [11]; 11% in experiment [12]; 6% in experiment [13]; 3% in experiment [14].
With `CCN1CC[C@H]2[C@H](c3ccc(C(=O)OC)cc3)c3cc(C)ccc3[C@H]2C1.Cl`, the Testes weight stood at 108.94 mg in experiment [15], 219.08 mg in [25] and 114.7 mg in experiment [30]. The Pregnancy index in experiment [16] was determined as 0; in experiment [24], 16; in [31], 2. The Spermatogenic index worked out at 5.5 in experiment [17], 3 in experiment [19] and 1.6 in [33]. The Reduction is listed as 19% in experiment [18]; 27% in [20]; -5% in experiment [21]; 28% in experiment [22]; 68% in experiment [23]; 10% in [26]. Moreover, the Reduction was 32% and 30% in experiment [27]; 5% in experiment [28]; 1% in experiment [29]; 17% in experiment [11]; 57% and 46% and 61% in [32].

These data come from ChEMBL document CHEMBL1128250, “Structure-activity studies of 2,3,4,4a,5,9b-hexahydroindeno[1,2-c]pyridines as antispermatogenic agents for male contraception” (1995).
